Tested on: MS2 coat protein
Assay: apparent Kd, MS2 coat protein; higher = weaker binding; RNA-MaP array; FMN 200 µM where present
Method in brief: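 The titrant was SNAP-549-labelled MS2 coat protein, run from 0.7 or 1.5 nM in doubling steps to 3 µM. It was applied to designs transcribed by stalled E. coli RNA polymerase on Illumina sequencing-chip clusters, without ligand first and then with constant ligand, in 100 mM Tris-HCl pH 7.5, 80 mM KCl, 4 mM MgCl2, BSA, DTT, yeast tRNA and Tween-20. The apparent Kd is the median of filtered per-cluster binding-curve fits, with green signal normalised to red-channel RNA signal and control-cluster median Fmax.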

[1] = designed as: ON switch for flavin mononucleotide, no ligand
[2] = ligand present: flavin mononucleotide, designed as: ON switch for flavin mononucleotide
[3] = designed as: OFF switch for flavin mononucleotide, no ligand
[4] = ligand present: flavin mononucleotide, designed as: OFF switch for flavin mononucleotide

Row | Sequence | apparent Kd [1] | apparent Kd [2] | apparent Kd [3] | apparent Kd [4]
1 | CACAGGGAUUCAGGAUAUAUUAGCCGAGGCCGCGUAGAAGGGAAAUCCUGACAUGAGGAUCACCCAUGUUAACCCGCCUUCCAU | 37.6 nM | 42 nM | – | –
2 | AAACAGUACGAGAAGGGCUACAUGAGGAUCACCCAUGUAGACGGUCGUGUGGCAGGAUAUCGAACACACCCAAAACGGUGCGUU | – | – | 5.9 nM | 7.43 nM
3 | UUAUACGUUGAGGAUAUGUUAUUUAGUAUAGUUACAGAAGGCGAUACAUGAGGAUCACCCAUGUUUAUGGGCAU | – | – | 196 nM | 153 nM
4 | AACAGCUCGUCAGGAUAUAUUUUCUUUUUAUGUAUUUAUGUACAUGAGGAUCACCCAUGUUGUUUGUAGAAGGGACGAGCUGAA | – | – | 20.1 nM | 16.7 nM
5 | AUUCAGUCAGGAUAUCGUUAAUUUAAUUGUUUGUUUUAGUUCGAGAAGGGACAUGAGGAUCACCCAUGUACUUU | – | – | 20.2 nM | 19.3 nM
6 | UAUUUUUAUGUAAGGAUAUGGGUUUGGUUGCGGGCUUAGAAGGUACAUGAGGAUCACCCAUGUAUUUUGUGCGU | – | – | 16.9 nM | 18.3 nM
7 | GUAGAACAUGAGGAUCACCCAUGUGAUUACGAUGUAGGAUAUGGGCAUGAGAAGUCAUUUCUAGAAGGGCAGAUAA | 141 nM | 154 nM | – | –
8 | ACAAGUUUGUAGAAGGACGACUAAUUUGUAUUCGUAGGAUAUACUAUUUACAUGAGGAUCACCCAUGUUUUUAUGGAACAAUGU | – | – | 11.9 nM | 16.2 nM
9 | CUACCUUAUGAGAAGGCGGUCAUGAAACAUGAUCGAGGAUAUCAUGUAAACAUGAGGAUCACCCAUGUAUGGGUAUUAUGGUAA | 226 nM | 28.8 nM | – | –
10 | GACCUCCCUGUAAGGAUAUCCGUGCAUCAAAGCAAGGAGAAGGUACAUGAGGAUCACCCAUGUCACCCGCGUUA | – | – | 14.7 nM | 21 nM
11 | AAUUAACAUGAGGAUCACCCAUGUGAGGAUAUGGUAUUAUUUGGACAGUUAUGAUCUACCAGAAGGCACAUAUA | – | – | 39 nM | 65.1 nM
12 | GCCAACGCAUGAGGAUAUGCUCCCGUUUCGGGAGCAGAAGGCAUGUCAUAAGACAUGAGGAUCACCCAUGUAGUUAAGAUGGCA | 474 nM | 20.1 nM | – | –
13 | UUCAGCUCGACAGGAUAUACAUCACUGCUUCGGCAGUGUAUCUUAAUAACAUGAGGAUCACCCAUGUAGAAGGGUCGAGCUGAA | – | – | 17.9 nM | 31.4 nM
14 | GUAGCAUACGGAGGAUAUGUAGGAUCCACAUGAGGAUCACCCAUGUUAAGGACAGAAGGCCGUAUGCUACAAGAGCGAAAGCUC | 10.6 nM | 12.3 nM | – | –
15 | CUGCCGUAGGAGAAGGACGGCGGGUUAUUUUUGUACAUGAGGAUCACCCAUGUAGGAUAUCCUACGUCAGGCGACCUACUACAG | – | – | 33 nM | 34.5 nM
16 | CGUAGUUGGUAAGGAUAUCCUACACUAUUCUGACCCGUGCAAGCUACAUGAGGAUCACCCAUGUGGGAGAAGGUGCGUCAACGU | – | – | 10.8 nM | 10.9 nM
17 | CGGUGACGUGUAGGAUAUGGAGAUGGGUUUUGGCCAGAAGGACAUGAGGAUCACCCAUGUGGUAGAGGGUUGGCGGCUGCCCGU | – | – | 16.7 nM | 18.7 nM
18 | UCCUUGUCCUGAGGAUAUCCGAGGUUCCCAAAAGGAGAAGGCAGGACAUGAGGAUCACCCAUGUACCCAGAAAACGUGCAGAGU | – | – | 122 nM | 25 nM
19 | AAAAGACAUGAGGAUCACCCAUGUCUUCGGACAUGAGGAUAUGUACAGACUUCGGUCUGUACAGAAGGCAUGUCAA | 39.8 nM | 17.2 nM | – | –
20 | UUAAAUAGUGUGAGGAUAUGCUGGUCCUUGGAUCAGCAGAAGGCACAUGAGGAUCACCCAUGUAGUUAAUUUUA | – | – | 39.9 nM | 253 nM
21 | GAAGCACAUGAGGAUCACCCAUGUGAGGAUAUCCGUCUGGUCCGGCCGGGCCAGUACCGGAGAAGGCGCGUCGA | – | – | 34.7 nM | 29.7 nM
22 | UCAUUUCUGAAAGGAUAUUAAUUCAUGACGAUACAUGAGGAUCACCCAUGUUAAGAAGGUUCAAAUACAAAUAAUGCAUUGUUC | – | – | 13.2 nM | 11.1 nM
23 | ACAUACUCUCGAGGAUAUCGUAUAAUUAUUAAACGAGAAGGCGAUUGUUUAUUUCUAAUACACGACAUGAGGAUCACCCAUGUA | 27.1 nM | 25.4 nM | – | –

— the EternaBench riboswitch data
